Source: paper PMC3662250 (Synlett : accounts and rapid communications in synthetic …, 2010)

Target: human ΔF508-CFTR (Homo sapiens, UniProt P13569, DEL508-508)
Assay: ΔF508-CFTR corrector activity assay
Assay type: cell-based
Conditions: comparison with bithiazole 27 of earlier studies
Outline: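 FRT cells expressing ΔF508-CFTR, with FRT-null cells as counter-screen. Cells were PBS-washed, then incubated 20 min with forskolin (20 µM) plus genistein (50 µM). Fluorescence (ex 500, em 535 nm) was read 2 s baseline, then 12 s after adding PBS with 137 mM Cl− replaced by I−. Initial slope was extrapolated from an exponential fit of the final 11.5 s. Controls were DMSO vehicle, a bithiazole corrector and CFTRinh-172 inhibition.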

Vmax compared with s-cis locked bithiazole 27: greater Vmax value
Compound: Cc1cccc(Nc2ncnc3onc(-c4ccc(F)cc4)c23)c1C [Compound 7]
